# Source: ChEMBL document CHEMBL3608261, “Metabolically programmed iron chelators” (Bioorg Med Chem, 2015)
# Assays:
# Sapajus apella [1] = assay: Iron clearing efficiency in bile duct cannulated Cebus apella assessed as clearance of iron in urine at 75 umol/kg, po […] relative to control; assay type: functional
# Sapajus apella [2] = assay: Iron clearing efficiency in bile duct cannulated Cebus apella assessed as clearance of iron in urine at 150 umol/kg, po measured at 3 hrs intervals for up to 48 hrs relative to control; assay type: functional
# Sapajus apella [3] = assay: Iron clearing efficiency in bile duct cannulated Cebus apella assessed as clearance of iron at 150 umol/kg, po measured at 3 hrs intervals for up to 48 hrs relative to control; assay type: functional
# Sapajus apella [4] = assay: Iron clearing efficiency in bile duct cannulated Cebus apella assessed as clearance of iron in feces at 150 umol/kg, po measured at 3 hrs intervals for up to 48 hrs relative to control; assay type: functional
# Rattus norvegicus [5] = assay: Iron clearing efficiency in bile duct cannulated Sprague-Dawley rat assessed as clearance of iron at 300 umol/kg, po measured at 3 hrs intervals for up to 48 hrs relative to control; assay type: functional
# Method in brief: (§1)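 Non-iron-overloaded male Sprague-Dawley rats (400–450 g) with cannulated bile ducts received 300 µmol/kg po or sc. […] Bile was sampled every 3 h for up to 48 h and urine at 24 h intervals. ICE = (treated minus control iron excretion) / theoretical output (2:1 ligand:Fe) × 100 over 48 h. Mean ± SEM.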
# Sapajus apella [6] = assay: Iron clearing efficiency in bile duct cannulated Cebus apella assessed as clearance of iron in bile at 75 umol/kg, po measured at 3 hrs intervals for up to 48 hrs relative to control; assay type: functional
# Rattus norvegicus [7] = assay: Drug metabolism in Sprague-Dawley rat plasma assessed as (S)-4'-(HO)-DADFT-PEAA level at 300 umol/kg, sc after 8 hrs by HPLC analysis; assay type: ADME, organism-based; conditions: in vivo
# Method in brief: (§2)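 Male Sprague-Dawley rats (250–350 g) got a single sc dose of the monosodium salt at 300 µmol/kg, n=3 per time point. They were killed with CO2 at 0.5, 1, 2, 4 and 8 h. Citrated cardiac-puncture blood was spun to plasma, and liver, kidney, heart and pancreas were frozen. Tissue was homogenized 1:1 in water, given a methanol rinse, held 30 min at −20 °C, centrifuged and filtered. Read-out was reversed-phase HPLC, UV 310 nm.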
# Rattus norvegicus [8] = assay: Iron clearing efficiency in bile duct cannulated Sprague-Dawley rat assessed as clearance of iron in urine at 300 umol/kg, po measured at 3 hrs intervals for up to 48 hrs relative to control; assay type: functional
# Rattus norvegicus [9] = assay: Drug metabolism in Sprague-Dawley rat kidney assessed as (S)-4'-(HO)-DADFT-PEAA level at 300 umol/kg, sc up to 8 hrs by HPLC analysis; assay type: ADME, organism-based; conditions: in vivo; method in brief: as §2
# Rattus norvegicus [10] = assay: Drug metabolism in Sprague-Dawley rat pancreas assessed as (S)-4'-(HO)-DADFT-PEAA level at 300 umol/kg, sc up to 8 hrs by HPLC analysis; assay type: ADME, organism-based; conditions: in vivo; method in brief: as §2
# Rattus norvegicus [11] = assay: Iron clearing efficiency in bile duct cannulated Sprague-Dawley rat assessed as clearance of iron in bile at 300 umol/kg, po measured at 3 hrs intervals for up to 48 hrs relative to control; assay type: functional; method in brief: as §1
# Rattus norvegicus [12] = assay: Drug metabolism in Sprague-Dawley rat heart assessed as (S)-4'-(HO)-DADFT-PEAA level at 300 umol/kg, sc up to 8 hrs by HPLC analysis; assay type: ADME, organism-based; conditions: in vivo; method in brief: as §2
# Sapajus apella [13] = assay: Iron clearing efficiency in bile duct cannulated Cebus apella assessed as clearance of iron in urine at 75 umol/kg, sc […] relative to control; assay type: functional
# Sapajus apella [14] = assay: Iron clearing efficiency in bile duct cannulated Cebus apella assessed as clearance of iron in bile at 75 umol/kg, sc measured at 3 hrs intervals for up to 48 hrs relative to control; assay type: functional
# Rattus norvegicus [15] = assay: Iron clearing efficiency in bile duct cannulated Sprague-Dawley rat assessed as clearance of iron in bile at 300 umol/kg, sc measured at 3 hrs intervals for up to 48 hrs relative to control; assay type: functional; method in brief: as §1
# Rattus norvegicus [16] = species on record: Rattus norvegicus; assay: Iron clearing efficiency in bile duct cannulated Sprague-Dawley rat assessed as […] for up to 48 hrs relative to control; assay type: functional, Urine
# [17] = Performance ratio, ratio of iron clearing efficiency in […] at 75 umol/kg, po to iron clearing efficiency in bile duct cannulated Sprague-Dawley rat at 300 umol/kg, po; assay type: functional
# Method in brief: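 Performance ratio = mean ICE in iron-overloaded Cebus apella (75 µmol/kg) divided by mean ICE in bile duct-cannulated rats (300 µmol/kg), by the same route.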
# Sapajus apella [18] = assay: Iron clearing efficiency in bile duct cannulated Cebus apella assessed as clearance of iron in feces at 150 umol/kg, sc measured at 3 hrs intervals for up to 48 hrs relative to control; assay type: functional
# Rattus norvegicus [19] = assay: Iron clearing efficiency in bile duct cannulated Sprague-Dawley rat assessed as clearance of iron in urine at 150 umol/kg, sc measured at 3 hrs intervals for up to 48 hrs relative to control; assay type: functional
# Rattus norvegicus [20] = assay: Iron clearing efficiency in bile duct cannulated Sprague-Dawley rat assessed as clearance of iron at 150 umol/kg, sc measured at 3 hrs intervals for up to 48 hrs relative to control
# Sapajus apella [21] = assay: Iron clearing efficiency in bile duct cannulated Cebus apella assessed as clearance of iron in urine at 150 umol/kg, sc measured at 3 hrs intervals for up to 48 hrs relative to control; assay type: functional
# Rattus norvegicus [22] = assay: Drug metabolism in Sprague-Dawley rat kidney assessed as (S)-4'-(HO)-DADFT-PEA level at 300 umol/kg, sc up to 8 hrs by HPLC analysis; assay type: ADME, organism-based; conditions: in vivo; method in brief: as §2
# Rattus norvegicus [23] = assay: Drug metabolism in Sprague-Dawley rat liver assessed as (S)-4'-(HO)-DADFT-PEA level at 300 umol/kg, sc up to 8 hrs by HPLC analysis; assay type: ADME, organism-based; conditions: in vivo; method in brief: as §2
# Sapajus apella [24] = assay: Iron clearing efficiency in […] Cebus apella assessed as clearance of iron in feces at 75 umol/kg, po […] relative to control; assay type: functional
# Method in brief: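 Cebus apella monkeys (3.5–6.5 kg) were iron-overloaded with intravenous iron dextran to about 500 mg Fe/kg, reaching serum transferrin saturation of 70–80%. At least 60 days elapsed before use. Chelator was given at 75 µmol/kg po or sc, with the same animals dosed by both routes. Feces and urine were collected at 24 h intervals from 4 days before to 5 days after dosing, and iron was measured by flame absorption spectroscopy. ICE = 2-day post-drug output minus 4-day mean baseline, divided by theoretical output (2:1 ligand:Fe), as %. Mean ± SEM.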
# Rattus norvegicus [25] = assay: Drug metabolism in Sprague-Dawley rat liver assessed as (S)-4'-(HO)-DADFT-PEAA level at 300 umol/kg, sc up to 8 hrs by HPLC analysis; assay type: ADME, organism-based; conditions: in vivo; method in brief: as §2
# Rattus norvegicus [26] = assay: Drug metabolism in Sprague-Dawley rat heart assessed as (S)-4'-(HO)-DADFT-PEA level at 300 umol/kg, sc up to 8 hrs by HPLC analysis; assay type: ADME, organism-based; conditions: in vivo; method in brief: as §2
# [27] = Drug metabolism in Sprague-Dawley rat plasma assessed as parent compound level at 300 umol/kg, sc after 0.5 hrs by HPLC analysis; assay type: ADME, organism-based; conditions: read-out: Stability
# Method in brief: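 Rats (male Sprague-Dawley, 250–350 g) were dosed sc once with the monosodium salt, 300 µmol/kg, three animals per time point up to 8 h. Plasma came from citrated cardiac blood; liver was frozen after CO2 euthanasia. Parent and metabolites were quantified by HPLC with UV at 310 nm against linear calibration curves (detection limit 0.25 µM, linear 1–1000 µM). Data are means.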
# Rattus norvegicus [28] = assay: Drug metabolism in Sprague-Dawley rat liver assessed as (S)-4'-(HO)-DADFT level at 300 umol/kg, sc after 8 hrs; assay type: ADME, organism-based; conditions: in vivo
# Rattus norvegicus [29] = assay: Drug metabolism in Sprague-Dawley rat pancreas assessed as (S)-4'-(HO)-DADFT-PEA level at 300 umol/kg, sc up to 8 hrs by HPLC analysis; assay type: ADME, organism-based; conditions: in vivo; method in brief: as §2
# Rattus norvegicus [30] = assay: Drug metabolism in Sprague-Dawley rat plasma assessed as (S)-4'-(HO)-DADFT-PEA level at 300 umol/kg, sc up to 8 hrs by HPLC analysis; assay type: ADME, organism-based; conditions: in vivo; method in brief: as §2
# Rattus norvegicus [31] = assay: Drug metabolism in Sprague-Dawley rat plasma assessed as (S)-4'-(HO)-DADFT-PEAA level at 300 umol/kg, sc up to 8 hrs by HPLC analysis; assay type: ADME, organism-based; conditions: in vivo; method in brief: as §2
structure (smiles),measurement,setting,value
COCCOCCOc1ccc(C2=N[C@@](C)(C(=O)[O-])CS2)c(O)c1.[Na+],Activity,Sapajus apella [1],17%
C[C@]1(C(=O)O)CSC(c2cccc(O)c2O)=N1,Activity,Sapajus apella [2],17%
same,Activity,Sapajus apella [3],23.1%
same,Activity,Sapajus apella [4],83%
COc1ccc(C2=N[C@@](C)(C(=O)O)CS2)c(O)c1,Activity,Rattus norvegicus [5],6.6%
C[C@]1(C(=O)O)CSC(c2ccc(OCCOCCO)cc2O)=N1,Activity,Sapajus apella [6],54%
same,Activity,Sapajus apella [1],46%
same,Drug metabolism,Rattus norvegicus [7],metabolite_notdetected
same,Activity,Rattus norvegicus [8],2%
same,Drug metabolism,Rattus norvegicus [9],metabolite_detected
same,Drug metabolism,Rattus norvegicus [10],metabolite_detected
same,Activity,Rattus norvegicus [11],98%
same,Drug metabolism,Rattus norvegicus [12],metabolite_detected
C[C@]1(C(=O)O)CSC(c2ccc(OCCOCC(=O)O)cc2O)=N1,Activity,Sapajus apella [6],51%
same,Activity,Sapajus apella [1],49%
same,Activity,Rattus norvegicus [8],0%
same,Activity,Rattus norvegicus [11],100%
COCCCCCCOc1ccc(C2=N[C@@](C)(C(=O)O)CS2)c(O)c1,Activity,Rattus norvegicus [8],1%
same,Activity,Rattus norvegicus [11],99%
C[C@]1(C(=O)O)CSC(c2ccc(OCCCCCC(=O)O)cc2O)=N1,Activity,Sapajus apella [6],82%
same,Activity,Sapajus apella [1],18%
same,Activity,Rattus norvegicus [8],6%
same,Activity,Rattus norvegicus [11],94%
C[C@]1(C(=O)O)CSC(c2ccc(OCCCC(=O)O)cc2O)=N1,Activity,Sapajus apella [6],97%
same,Activity,Sapajus apella [1],3%
same,Activity,Rattus norvegicus [8],11%
same,Activity,Rattus norvegicus [11],89%
C[C@]1(C(=O)O)CSC(c2ccc(OCC(=O)O)cc2O)=N1,Activity,Sapajus apella [6],60%
same,Activity,Sapajus apella [1],40%
same,Activity,Rattus norvegicus [8],11%
same,Activity,Rattus norvegicus [11],89%
C[C@]1(C(=O)[O-])CSC(c2ccc(OCCOCC(=O)O)cc2O)=N1.[Na+],Activity,Sapajus apella [13],16%
same,Activity,Sapajus apella [14],84%
same,Activity,Rattus norvegicus [15],99%
same,Activity,Rattus norvegicus [16],1%
C[C@]1(C(=O)[O-])CSC(c2ccc(OCCCCCC(=O)O)cc2O)=N1.[Na+],Activity,Sapajus apella [13],31%
same,Activity,Sapajus apella [14],69%
same,Activity,Rattus norvegicus [15],96%
same,Ratio,[17],1.2
same,Activity,Rattus norvegicus [16],4%
C[C@]1(C(=O)[O-])CSC(c2ccc(OCCCC(=O)O)cc2O)=N1.[Na+],Activity,Sapajus apella [13],22%
same,Activity,Sapajus apella [14],78%
same,Activity,Rattus norvegicus [15],95%
same,Activity,Rattus norvegicus [16],5%
C[C@]1(C(=O)[O-])CSC(c2ccc(OCC(=O)O)cc2O)=N1.[Na+],Activity,Sapajus apella [13],47%
same,Activity,Sapajus apella [14],53%
same,Activity,Rattus norvegicus [15],94%
COCCOCCOCCOc1ccc(C2=N[C@@](C)(C(=O)O)CS2)c(O)c1,Activity,Rattus norvegicus [5],5.5%
COCCOCCOCCOc1cccc(C2=N[C@@](C)(C(=O)O)CS2)c1O [DEFERITAZOLE],Activity,Sapajus apella [2],5%
same,Activity,Sapajus apella [3],23%
same,Activity,Sapajus apella [4],95%
CC(=O)N(O)CCCCCNC(=O)CCC(=O)N(O)CCCCCNC(=O)CCC(=O)N(O)CCCCCN [DEFEROXAMINE],Activity,Sapajus apella [18],45%
same,Activity,Rattus norvegicus [19],26%
same,Activity,Rattus norvegicus [20],74%
same,Activity,Sapajus apella [21],55%
COCCOCCOc1ccc(C2=N[C@@](C)(C(=O)O)CS2)c(O)c1 [SP-420],Drug metabolism,Rattus norvegicus [22],metabolite_detected
same,Drug metabolism,Rattus norvegicus [23],metabolite_detected
same,Activity,Rattus norvegicus [8],3%
same,Drug metabolism,Rattus norvegicus [9],metabolite_notdetected
same,Activity,Sapajus apella [24],93%
same,Drug metabolism,Rattus norvegicus [10],metabolite_notdetected
same,Drug metabolism,Rattus norvegicus [25],metabolite_notdetected
same,Activity,Rattus norvegicus [11],97%
same,Drug metabolism,Rattus norvegicus [12],metabolite_notdetected
same,Drug metabolism,Rattus norvegicus [26],metabolite_detected
same,remaining at 0.5 h,[27],95%
same,Drug metabolism,Rattus norvegicus [28],metabolite_notdetected
same,Drug metabolism,Rattus norvegicus [29],metabolite_detected
same,Drug metabolism,Rattus norvegicus [30],metabolite_detected
same,Drug metabolism,Rattus norvegicus [31],metabolite_notdetected
